Consider 16 compounds from PubChem BioAssay.

Experiment [1] can be described thus: Her2 expression decrease, cell viability multiplex – SKBR3 breast tumor cells, AlphaScreen, ATP viability, primary screen (AID 461;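 active means Her2 level under about 52% in both replicate screens, with viability over 70% of control, limit read from the data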;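 on Her2 level: lower value means less Her2 protein in the cells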;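 on viability: percent of carrier control wells set as 100% viability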). The note with it: SKBR3 Her2 protein level, 18-24 h, measured here: SKBR3 viability, ATP luminescence, at 10 µM.
The target in experiment [2] is Receptor tyrosine-protein kinase erbB-2 (Homo sapiens) (UniProt P04626). Described as above. Particulars: 18-24 h, at 10 µM, stronger effect = lower value.
Sequence of Receptor tyrosine-protein kinase erbB-2 (Homo sapiens) (P04626 whole entry, looked up): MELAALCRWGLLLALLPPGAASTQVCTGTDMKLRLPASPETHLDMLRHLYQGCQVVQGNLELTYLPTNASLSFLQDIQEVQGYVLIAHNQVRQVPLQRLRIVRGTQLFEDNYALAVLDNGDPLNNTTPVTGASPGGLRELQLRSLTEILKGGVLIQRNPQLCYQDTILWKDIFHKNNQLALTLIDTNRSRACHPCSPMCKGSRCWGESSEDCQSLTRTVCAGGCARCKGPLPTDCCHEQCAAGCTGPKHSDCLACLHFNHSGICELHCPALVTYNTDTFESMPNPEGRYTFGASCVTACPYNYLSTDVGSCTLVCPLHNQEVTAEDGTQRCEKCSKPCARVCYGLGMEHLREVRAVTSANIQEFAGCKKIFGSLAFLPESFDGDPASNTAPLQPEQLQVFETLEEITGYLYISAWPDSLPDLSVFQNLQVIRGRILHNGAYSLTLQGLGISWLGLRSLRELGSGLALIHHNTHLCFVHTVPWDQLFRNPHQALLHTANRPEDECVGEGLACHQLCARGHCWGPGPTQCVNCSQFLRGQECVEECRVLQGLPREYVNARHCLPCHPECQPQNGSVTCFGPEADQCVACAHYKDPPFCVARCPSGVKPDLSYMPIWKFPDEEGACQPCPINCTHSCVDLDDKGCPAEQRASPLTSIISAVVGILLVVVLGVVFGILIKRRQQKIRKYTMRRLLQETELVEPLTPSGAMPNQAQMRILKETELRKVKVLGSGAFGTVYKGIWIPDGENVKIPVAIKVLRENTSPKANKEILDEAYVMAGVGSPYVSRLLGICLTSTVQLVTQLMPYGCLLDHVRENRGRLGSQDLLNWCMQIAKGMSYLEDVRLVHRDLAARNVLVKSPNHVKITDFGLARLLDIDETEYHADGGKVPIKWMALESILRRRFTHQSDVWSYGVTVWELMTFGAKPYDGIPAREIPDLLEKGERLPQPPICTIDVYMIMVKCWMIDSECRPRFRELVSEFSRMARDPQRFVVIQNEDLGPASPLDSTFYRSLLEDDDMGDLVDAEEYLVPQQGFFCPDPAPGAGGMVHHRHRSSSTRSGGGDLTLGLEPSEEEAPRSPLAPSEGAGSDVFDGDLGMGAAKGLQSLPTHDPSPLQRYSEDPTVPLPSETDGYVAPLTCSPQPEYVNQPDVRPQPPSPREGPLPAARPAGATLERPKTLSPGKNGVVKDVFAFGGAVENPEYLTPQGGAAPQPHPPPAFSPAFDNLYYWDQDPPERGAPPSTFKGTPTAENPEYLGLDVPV
Experiment [3] in a line: reduced viability of SK-BR-3 breast cancer cells – cell-based, 24 h, human, pilot screen (AID 572;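 active means viability at or below 10% of carrier control in both of two separate runs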;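 further: compound exposure lasted between 18 and 24 h rather than exactly 24 h; 100% = carrier-treated control wells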). The note with it: SK-BR-3 viability, CellTiter-Glo luminescence, at 10 µM, stronger effect = lower value. Background: In ATP-based viability assays light output follows the ATP content of the culture.
The nature of experiment [4]: HUVEC growth inhibition – cell-based, human, primary screen (AID 575;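 active means viability at or below 30% in both replicate assays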;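 further: 100% = median of untreated cell wells with 0.1% DMSO on each plate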). Particulars: HUVEC proliferation, CellTiter-Glo luminescence, 72 h; at 10 µM; stronger effect = lower value. In short, it runs like this: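 System – primary HUVEC, no more than 12 passages · Medium – Low-serum (2% FBS) EBM, supplemented · Times – 72 h exposure, 37 °C, 5% CO2, 30 min RT equilibration · Measured by – luminescent ATP assay · Read-out – % viability relative to median vehicle-well signal on each plate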

Experiment [5] is described as follows: H69AR cell proliferation blockers – human, duplicate replicates, primary screen (AID 580;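 active means viability at or under a set limit in both replicates, limit being median viability minus 3 SD, cut at about 48% in these data, passing the limit was not always enough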;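 further: 100% = mean luminescence of untreated wells and 0% = no signal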). The note with it: H69AR lung tumor cells viability, ATP luminescence, 72 h; at 10 µM; stronger effect = lower value.
Experiment [6] can be described thus: MRP1 drug-resistance reversers in H69AR cells – cell-based, doxorubicin co-treatment, pilot screen (AID 601). Particulars: CellTiter-Glo, 72 h, at 10 µM; for differential viability (reversal): stronger effect = higher value.
The nature of experiment [7]: yeast transport mutant growth inhibition pilot in 384-well plates, post-Golgi transport modulator project (AID 636; in the data active means inhibition above about 31%). Particulars: absorbance 615 nm, about 18 h, stronger effect = higher value.
Experiment [8] can be described thus: growth suppression of yeast trafficking mutant, preliminary HTS, modulators of trafficking downstream of Golgi apparatus project, 1536-format plate, OD 615 nm (AID 637; in the data active means inhibition above about 30%). Particulars: yeast transport mutant growth, absorbance 615 nm, 18 h; stronger effect = higher value.
Setting [9] is: H69AR cells + 2 uM doxorubicin, measured here: viability with 2 uM doxorubicin, stronger effect = lower value.
[10] abbreviates: H69AR cells, compound alone cytotoxicity.

Activity calls are given as the source filed them.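 How the source made its calls, unless noted: active means viability loss from added drug above about 55%, and viability with drug at most 40%, in both replicates (limit read from the data, passing the limit was not always enough); inconclusive means both conditions met in only one replicate; inactive means neither replicate meets both conditions.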

The term viability denotes a read-out of living cells in per cent, often relative to untreated cells. For orientation: inhibition means the relative decrease from the control value, in per cent. As to `COc1ccc(CN(CC(=O)NCc2ccco2)C(=O)CCC(=O)Nc2nccs2)cc1`, the viability in experiment [1] was 96%; in experiment [3] it was 96% (inactive); in experiment [4] it was 85.5% (inactive); in experiment [5] it was 101% (inactive); in experiment [6] (setting [9]), 89.6%; in experiment [6] (setting [10]), 101%. Further, the Her2 level in experiment [2] was 104% (inactive). In addition, the differential viability (reversal) in experiment [6] (H69AR cells + 2 uM doxorubicin) was 11% (inactive). For the same compound, the results for the inhibition in experiment [7] and in experiment [8] were 1.22% (inactive) and -2.13% (inactive), respectively.

As to `CC(=O)N(c1ccc(N(C(C)=O)S(=O)(=O)c2cccs2)cc1)S(=O)(=O)c1cccs1`, the viability in experiment [1] is 90%; in experiment [3] it was 90% (inactive); in experiment [4], 85% (inactive); in experiment [5], 86% (inactive); in experiment [6] (setting [9]) it was 108%; in experiment [6] (setting [10]) it was 86%. Moreover, in experiment [2], the Her2 level is 104% (inactive). Also, in experiment [6] (H69AR cells + 2 uM doxorubicin), the differential viability (reversal) was -22.3% (inactive). Besides, the inhibition in experiment [7] was -1.18% (inactive); in experiment [8] it was 1.15% (inactive).

For `Cc1cc(=O)n2[nH]c(COc3ccccc3)nc2n1`, the viability in experiment [1] is 101%; in experiment [3] it was 101% (inactive); in experiment [4] it was 94.1% (inactive); in experiment [5], 108% (inactive); in experiment [6] (setting [9]), 94%; in experiment [6] (setting [10]), 108%. Also, the Her2 level in experiment [2] was 105% (inactive). Besides, in experiment [6] (H69AR cells + 2 uM doxorubicin), the differential viability (reversal) is 14% (inactive). Also, the inhibition was -5.33% (inactive) in experiment [7] and -6.13% (inactive) in experiment [8].

For `CCCCOc1cccc(NC(=O)CSc2nccn2C)c1`, the viability in experiment [1] was 107%; in experiment [3] it was 107% (inactive); in experiment [4], 99.9% (inactive); in experiment [5] it was 85.3% (inactive); in experiment [6] (setting [9]) it was 87.3%; in experiment [6] (setting [10]), 85.3%. The Her2 level in experiment [2] is 81.5% (inactive). Besides, the differential viability (reversal) in experiment [6] (H69AR cells + 2 uM doxorubicin) was -1.98% (inactive). Also, the inhibition is -7.03% (inactive) in experiment [7] and 0.5% (inactive) in experiment [8].

With `Cc1cc(C)c2c(n1)nn1c(N3CCOCC3)cc(C)nc21`, the viability is 90% in experiment [1]; 90% (inactive) in experiment [3]; 110% (inactive) in experiment [4]; 87.1% (inactive) in experiment [5]; 93.4% in experiment [6] (setting [9]); 87.1% in experiment [6] (setting [10]). Moreover, the Her2 level in experiment [2] was 87.5% (inactive). Besides, the differential viability (reversal) in experiment [6] (H69AR cells + 2 uM doxorubicin) is -6.34% (inactive). For the same compound, the inhibition in experiment [7] is -4.86% (inactive); in experiment [8] it was 0.79% (inactive).

With `CC(C)(C)OC(=O)N1CCC(C(=O)N[C@H](Cc2ccccc2)C(=O)O)CC1`, the viability in experiment [1] was 101%; in experiment [3], 101% (inactive); in experiment [4], 108% (inactive); in experiment [5], 98.2% (inactive); in experiment [6] (setting [9]), 95.1%; in experiment [6] (setting [10]), 98.2%. Further, the Her2 level in experiment [2] was 93.5% (inactive). In addition, the differential viability (reversal) in experiment [6] (H69AR cells + 2 uM doxorubicin) was 3.02% (inactive). The inhibition in experiment [7] is -10.4% (inactive); in experiment [8], 3.5% (inactive).

Take `CCOc1ccccc1CNC(=O)CCN1C(=O)COc2ccccc21`: the viability in experiment [1] is 104%; in experiment [3] it was 104% (inactive); in experiment [4], 88.8% (inactive); in experiment [5], 92.9% (inactive); in experiment [6] (setting [9]) it was 89.5%; in experiment [6] (setting [10]), 92.9%. For the same compound, the Her2 level in experiment [2] was 110% (inactive). Further, in experiment [6] (H69AR cells + 2 uM doxorubicin), the differential viability (reversal) is 3.42% (inactive). Also, the values for the inhibition in experiment [7] and in experiment [8] were -1.15% (inactive) and -7% (inactive), respectively.

Turning to `CCOC(=O)C(C)On1c(SC(C)C(=O)OCC)nc2ccccc2c1=O` (stereo not given), the viability in experiment [1] is 131%; in experiment [3] it was 131% (inactive); in experiment [4] it was 93.4% (inactive); in experiment [5], 82.1% (inactive); in experiment [6] (setting [9]), 102%; in experiment [6] (setting [10]), 82.1%. Further, the Her2 level in experiment [2] was 102% (inactive). For the same compound, in experiment [6] (H69AR cells + 2 uM doxorubicin), the differential viability (reversal) is -19.7% (inactive). Also, the inhibition in experiment [7] was -3.68% (inactive); in experiment [8] it was -6.61% (inactive).

Take `CCc1ccccc1-n1c(SCC(=O)N2CCCC2)nnc1-c1ccccn1`: the viability is 106% in experiment [1]; 106% (inactive) in experiment [3]; 123% (inactive) in experiment [4]; 95.3% (inactive) in experiment [5]; 93.3% in experiment [6] (setting [9]); 95.3% in experiment [6] (setting [10]). Further, in experiment [2], the Her2 level was 99.5% (inactive). Also, the differential viability (reversal) in experiment [6] (H69AR cells + 2 uM doxorubicin) is 1.95% (inactive). In addition, the results for the inhibition in experiment [7] and in experiment [8] were 1.92% (inactive) and -6.03% (inactive), respectively.

For `O=C(c1ccc(Cl)cc1)N(Cc1cccs1)C1CCS(=O)(=O)C1` (stereo not given), the viability in experiment [1] is 100%; in experiment [3], 100% (inactive); in experiment [4], 117% (inactive); in experiment [5] it was 89.2% (inactive); in experiment [6] (setting [9]), 97.6%; in experiment [6] (setting [10]) it was 89.2%. The Her2 level in experiment [2] was 138% (inactive). The differential viability (reversal) in experiment [6] (H69AR cells + 2 uM doxorubicin) was -8.41% (inactive). Moreover, the results for the inhibition in experiment [7] and in experiment [8] were -3.29% (inactive) and 7.7% (inactive), respectively.

As to `Cc1cc(NC(c2cccnc2)c2c(C)[nH]c3ccccc23)no1` (stereo not given), the viability is 97% in experiment [1]; 97% (inactive) in experiment [3]; 85.1% (inactive) in experiment [4]; 89% (inactive) in experiment [5]; 97% in experiment [6] (setting [9]); 89% in experiment [6] (setting [10]). Besides, the Her2 level in experiment [2] is 76% (inactive). For the same compound, the differential viability (reversal) in experiment [6] (H69AR cells + 2 uM doxorubicin) is -8.09% (inactive). For the same compound, the inhibition in experiment [7] was -5.6% (inactive); in experiment [8], 3.61% (inactive).

Turning to `CCOc1ccccc1N1CCN(c2nc(N)c(C#N)c(CC#N)c2C#N)CC1`, the viability is 108% in experiment [1]; 108% (inactive) in experiment [3]; 70.7% (inactive) in experiment [4]; 61.7% (inactive) in experiment [5]; 84.5% in experiment [6] (setting [9]); 61.7% in experiment [6] (setting [10]). The Her2 level in experiment [2] was 74.5% (inactive). Further, in experiment [6] (H69AR cells + 2 uM doxorubicin), the differential viability (reversal) was -22.8% (inactive). The inhibition was -4.34% (inactive) in experiment [7] and 5.64% (inactive) in experiment [8].

With `CC(C)C(c1nnnn1CC1CCCO1)N1CCN(Cc2ccc3c(c2)OCO3)CC1` (stereo not given), the viability in experiment [1] is 102%; in experiment [3], 102% (inactive); in experiment [4], 113% (inactive); in experiment [5] it was 95.3% (inactive); in experiment [6] (setting [9]), 90.3%; in experiment [6] (setting [10]), 95.3%. Also, the Her2 level in experiment [2] is 82.5% (inactive). Besides, the differential viability (reversal) in experiment [6] (H69AR cells + 2 uM doxorubicin) is 4.93% (inactive). For the same compound, the inhibition was -6.44% (inactive) in experiment [7] and -3.97% (inactive) in experiment [8].

For `O=C1CCCc2c1cc(C(=O)NCc1ccco1)c(=O)n2-c1ccc(Cl)cc1`, the viability in experiment [1] is 88%; in experiment [3], 88% (inactive); in experiment [4] it was 80.8% (inactive); in experiment [5] it was 93.5% (inactive); in experiment [6] (setting [9]) it was 80.5%; in experiment [6] (setting [10]), 93.5%. Besides, the Her2 level in experiment [2] is 110% (inactive). Besides, the differential viability (reversal) in experiment [6] (H69AR cells + 2 uM doxorubicin) is 13% (inactive). The inhibition in experiment [7] was -4.8% (inactive); in experiment [8] it was -3.39% (inactive).

Consider `COc1ccc(/C(O)=C2/C(=O)C(=O)N(CCN(C)C)C2c2ccccn2)cc1OC` (stereo not given), for which the viability in experiment [1] was 92.5%; in experiment [3], 92.5% (inactive); in experiment [4] it was 103% (inactive); in experiment [5] it was 91.5% (inactive); in experiment [6] (setting [9]) it was 88.3%; in experiment [6] (setting [10]) it was 91.5%. The Her2 level in experiment [2] is 91.5% (inactive). For the same compound, the differential viability (reversal) in experiment [6] (H69AR cells + 2 uM doxorubicin) is 3.17% (inactive). The inhibition was -4.19% (inactive) in experiment [7] and -6.19% (inactive) in experiment [8].

As to `CN(Cc1ccccc1)Cc1c[nH]c2ccccc12`, the viability in experiment [1] was 87%; in experiment [3], 87% (inactive); in experiment [4] it was 79.7% (inactive); in experiment [5], 89.8% (inactive); in experiment [6] (setting [9]) it was 96.3%; in experiment [6] (setting [10]), 89.8%. The Her2 level in experiment [2] is 96.5% (inactive). Moreover, the differential viability (reversal) in experiment [6] (H69AR cells + 2 uM doxorubicin) is -6.54% (inactive). Also, the inhibition in experiment [7] is -4.61% (inactive); in experiment [8] it was -1.5% (inactive).
